Experimental data: ChEMBL document CHEMBL1782040, “Exceptionally fast uptake and metabolism of cyanidin 3-glucoside by rat kidneys and liver” (J Nat Prod, 2011)

What was measured:
[1] = tested on: Liver; assay: Drug uptake in Wistar rat liver assessed as peonidin 3-glucoside level at 0.67 umol, iv after 15 mins by mass spectrometry analysis; assay type: ADME, organism-based; conditions: in vivo, 0.25 h
In short: (§1)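 Fasting, anaesthetized rats received cyanidin 3-glucoside in saline into the iliac vein (0.67 μmol) and were killed at 15 s, 1, 5 or 15 min. Liver homogenates were methanol-extracted, cleaned up by SPE and quantified by LC-MS/MS.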

[2] = tested on: Kidney; assay: Drug uptake in Wistar rat kidney assessed as peonidin 3-glucoside level by assuming kidney mass was 2.4 gram at 0.67 umol, iv after 0.25 mins by mass spectrometry analysis; assay type: ADME, organism-based; conditions: in vivo, 15 s
In short: (§2)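 Cyanidin 3-glucoside in saline was given as one iliac-vein injection (0.67 μmol) to fasting, anaesthetized rats, which were killed at 15 s, 1, 5 or 15 min. Kidneys were homogenized, extracted in methanol, cleaned up by SPE and analysed by LC-MS/MS.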

[3] = tested on: Liver; assay: Drug uptake in Wistar rat liver assessed as peonidin 3-glucoside level at 0.67 umol, iv after 5 mins by mass spectrometry analysis; assay type: ADME, organism-based; conditions: in vivo, read-out: Drug uptake; in short: as §1
[4] = Drug uptake in Wistar rat bile assessed as peonidin 3-glucoside level by assuming plasma volume was 8.8 mL at 0.67 umol, iv after 15 mins by mass spectrometry analysis; assay type: ADME, organism-based; conditions: in vivo, 0.25 h
[5] = tested on: Liver; assay: Drug uptake in Wistar rat liver assessed as peonidin 3-glucoside level by assuming liver mass was 7 grams at 0.67 umol, iv after 0.25 mins by mass spectrometry analysis; assay type: ADME, organism-based; conditions: in vivo, 15 s; in short: as §1
[6] = Drug excretion in Wistar rat urine assessed as peonidin 3-glucoside level at 0.67 umol, iv after 15 mins by mass spectrometry analysis; assay type: ADME, organism-based; conditions: in vivo, 0.25 h
In short: (§3)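 Cyanidin 3-glucoside in saline was injected into the iliac vein of fasting, anaesthetized rats (0.67 μmol; 76 μM in plasma). Urine and bile were collected to 15 min, and their volumes were measured. Anthocyanin levels were measured by LC-MS and corrected for recovery from spiked standards. Amounts are given per collected volume (n = 9 urine, n = 4 bile).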

[7] = tested on: Kidney; assay: Drug uptake in Wistar rat kidney assessed as peonidin 3-glucoside level by assuming kidney mass was 2.4 gram at 0.67 umol, iv after 1 min by mass spectrometry analysis; assay type: ADME, organism-based; conditions: in vivo; in short: as §2
[8] = tested on: Liver; assay: Drug uptake in Wistar rat liver assessed as peonidin 3-glucoside level by assuming liver mass was 7 grams at 0.67 umol, iv after 5 mins by mass spectrometry analysis; assay type: ADME, organism-based; conditions: in vivo; in short: as §1
[9] = tested on: Kidney; assay: Drug uptake in Wistar rat kidney assessed as peonidin 3-glucoside level at 0.67 umol, iv after 5 mins by mass spectrometry analysis; assay type: ADME, organism-based; conditions: in vivo, read-out: Drug uptake; in short: as §2
[10] = tested on: Liver; assay: Drug uptake in Wistar rat liver assessed as peonidin 3-glucoside level at 0.67 umol, iv after 1 min by mass spectrometry analysis; assay type: ADME, organism-based; conditions: in vivo; in short: as §1
[11] = tested on: Plasma; assay: Drug uptake in Wistar rat plasma assessed as peonidin 3-glucoside level at 0.67 umol, iv after 0.25 mins by mass spectrometry analysis; assay type: ADME, organism-based; conditions: in vivo, 15 s
In short: (§4)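 Fasted, anaesthetized rats received the anthocyanin in saline as a 0.67 μmol iliac-vein bolus (76 μM in plasma). They were sacrificed at 15 s, 1, 5 or 15 min, and plasma, kidneys, liver, urine and bile were collected. Anthocyanins were methanol-extracted, SPE-cleaned and quantified by MS (tandem MS for trace metabolites), then corrected for recovery measured on spiked blood, homogenates and urine. Amounts assume 8.8 mL plasma, 2.4 g kidney and 7.0 g liver, with urine and bile volumes measured.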

[12] = tested on: Liver; assay: Drug uptake in Wistar rat liver assessed as peonidin 3-glucoside level by assuming liver mass was 7 grams at 0.67 umol, iv after 15 mins by mass spectrometry analysis; assay type: ADME, organism-based; conditions: in vivo, 0.25 h; in short: as §1
[13] = tested on: Nucleic Acid; assay: Ratio of drug uptake in bile to liver in Wistar rat assessed as peonidin 3-glucoside level at 0.67 umol, iv after 15 mins by mass spectrometry analysis; assay type: ADME, organism-based; conditions: in vivo, 0.25 h
[14] = tested on: Kidney; assay: Drug uptake in Wistar rat kidney assessed as peonidin 3-glucoside level at 0.67 umol, iv after 0.25 mins by mass spectrometry analysis; assay type: ADME, organism-based; conditions: in vivo, 15 s, read-out: Drug uptake; in short: as §2
[15] = tested on: Nucleic Acid; assay: Ratio of drug uptake in urine to kidney in Wistar rat assessed as peonidin 3-glucoside level at 0.67 umol, iv after 15 mins by mass spectrometry analysis; assay type: ADME, organism-based; conditions: in vivo, 0.25 h
[16] = tested on: Liver; assay: Drug uptake in Wistar rat liver assessed as peonidin 3-glucoside level at 0.67 umol, iv after 0.25 mins by mass spectrometry analysis; assay type: ADME, organism-based; conditions: in vivo, 15 s; in short: as §1
[17] = tested on: Kidney; assay: Drug uptake in Wistar rat kidney assessed as peonidin 3-glucoside level by assuming kidney mass was 2.4 gram at 0.67 umol, iv after 5 mins by mass spectrometry analysis; assay type: ADME, organism-based; conditions: in vivo; in short: as §2
[18] = tested on: Liver; assay: Drug uptake in Wistar rat liver assessed as peonidin 3-glucoside level by assuming liver mass was 7 grams at 0.67 umol, iv after 1 min by mass spectrometry analysis; assay type: ADME, organism-based; conditions: in vivo; in short: as §1
[19] = tested on: Kidney; assay: Drug uptake in Wistar rat kidney assessed as peonidin 3-glucoside level at 0.67 umol, iv after 1 min by mass spectrometry analysis; assay type: ADME, organism-based; conditions: in vivo, read-out: Drug uptake; in short: as §2
[20] = Drug uptake in Wistar rat urine assessed as peonidin 3-glucoside level at 0.67 umol, iv after 15 mins by mass spectrometry analysis; assay type: ADME, organism-based; conditions: in vivo, 0.25 h, read-out: Drug uptake; in short: as §4
[21] = Drug uptake in Wistar rat urine assessed as peonidin 3-glucoside level by assuming plasma volume was 8.8 mL at 0.67 umol, iv after 15 mins by mass spectrometry analysis; assay type: ADME, organism-based; conditions: in vivo, 0.25 h; in short: as §4
[22] = tested on: Kidney; assay: Drug uptake in Wistar rat kidney assessed as peonidin 3-glucoside level at 0.67 umol, iv after 15 mins by mass spectrometry analysis; assay type: ADME, organism-based; conditions: in vivo, 0.25 h, read-out: Drug uptake; in short: as §2
[23] = tested on: Plasma; assay: Drug uptake in Wistar rat plasma assessed as peonidin 3-glucoside level at 0.67 umol, iv after 15 mins by mass spectrometry analysis; assay type: ADME, organism-based; conditions: in vivo, 0.25 h; in short: as §4
[24] = Drug excretion in Wistar rat bile assessed as peonidin 3-glucoside level at 0.67 umol, iv after 15 mins by mass spectrometry analysis; assay type: ADME, organism-based; conditions: in vivo, 0.25 h; in short: as §3
[25] = Drug uptake in Wistar rat bile assessed as peonidin 3-glucoside level at 0.67 umol, iv after 15 mins by mass spectrometry analysis; assay type: ADME, organism-based; conditions: in vivo, 0.25 h, read-out: Drug uptake; in short: as §3
[26] = tested on: Plasma; assay: Drug uptake in Wistar rat plasma assessed as peonidin 3-glucoside level at 0.67 umol, iv after 1 min by mass spectrometry analysis; assay type: ADME, organism-based; conditions: in vivo; in short: as §4
[27] = tested on: Kidney; assay: Drug uptake in Wistar rat kidney assessed as peonidin 3-glucoside level by assuming kidney mass was 2.4 gram at 0.67 umol, iv after 15 mins by mass spectrometry analysis; assay type: ADME, organism-based; conditions: in vivo, 0.25 h; in short: as §2
[28] = tested on: Kidney; assay: Drug uptake in Wistar rat kidney assessed as petunidin 3-glucoside level by assuming kidney mass was 2.4 gram at 0.67 umol, iv after 15 mins by tandem mass spectrometry; assay type: ADME, organism-based; conditions: in vivo, 0.25 h; in short: as §2
[29] = tested on: Kidney; assay: Drug uptake in Wistar rat kidney assessed as petunidin 3-glucoside level by assuming kidney mass was 2.4 gram at 0.67 umol, iv after 5 mins by tandem mass spectrometry; assay type: ADME, organism-based; conditions: in vivo; in short: as §2
[30] = tested on: Kidney; assay: Drug uptake in Wistar rat kidney assessed as petunidin 3-glucoside level at 0.67 umol, iv after 15 mins by tandem mass spectrometry; assay type: ADME, organism-based; conditions: in vivo, 0.25 h, read-out: Drug uptake; in short: as §2
[31] = tested on: Kidney; assay: Drug uptake in Wistar rat kidney assessed as petunidin 3-glucoside level at 0.67 umol, iv after 5 mins by tandem mass spectrometry; assay type: ADME, organism-based; conditions: in vivo, read-out: Drug uptake
[32] = Ratio of drug uptake in urine to kidney in Wistar rat assessed as petunidin 3-glucoside level at 0.67 umol, iv after 15 mins by mass spectrometry analysis; conditions: in vivo, 0.25 h
[33] = tested on: Plasma; assay: Drug uptake in Wistar rat plasma assessed as petunidin 3-glucoside level at 0.67 umol, iv after 0.25 mins by tandem mass spectrometry; assay type: ADME, organism-based; conditions: in vivo, 15 s; in short: as §4
[34] = Drug excretion in Wistar rat urine assessed as petunidin 3-glucoside level at 0.67 umol, iv after 15 mins by mass spectrometry analysis; assay type: ADME, organism-based; conditions: in vivo, 0.25 h
[35] = tested on: Plasma; assay: Drug uptake in Wistar rat plasma assessed as petunidin 3-glucoside level at 0.67 umol, iv after 1 min by tandem mass spectrometry; assay type: ADME, organism-based; conditions: in vivo; in short: as §4

COc1cc(-c2[o+]c3cc(O)cc(O)c3cc2O[C@@H]2O[C@H](CO)[C@@H](O)[C@H](O)[C@H]2O)ccc1O
Drug uptake [1]: 4.6 µM
Drug uptake [2]: 46 nmol
concentration [3]: 4.9 µM
Drug uptake [4]: 58.5 nmol
Drug uptake [5]: 41.1 nmol
Activity [6]: 14.7%
Drug uptake [7]: 99.5 nmol
Drug uptake [8]: 34.5 nmol
concentration [9]: 16.1 µM
Drug uptake [10]: 11.5 µM
concentration [11]: 1.2 µM
Drug uptake [12]: 31.9 nmol
Ratio [13]: 86.5
concentration [14]: 19.2 µM
Ratio [15]: 34.5
Drug uptake [16]: 5.9 µM
Drug uptake [17]: 38.8 nmol
Drug uptake [18]: 80.4 nmol
concentration [19]: 41.5 µM
concentration [20]: 707 µM
Drug uptake [21]: 98.7 nmol
concentration [22]: 20.5 µM
concentration [23]: 0.6 µM
Activity [24]: 8.8%
concentration [25]: 398 µM
concentration [26]: 0.5 µM
Drug uptake [27]: 49.2 nmol

COc1cc(-c2[o+]c3cc(O)cc(O)c3cc2O[C@@H]2O[C@H](CO)[C@@H](O)[C@H](O)[C@H]2O)cc(O)c1O
Drug uptake [28]: 2317 pmol
Drug uptake [29]: 2210 pmol
concentration [30]: 0.966 µM
concentration [31]: 0.879 µM
Ratio [32]: 4.5
concentration [33]: 0.002 µM
Activity [34]: 0.1%
concentration [35]: 0.002 µM
